Assay results as given in the M2OR odorant receptor database.

What was measured:
Conditions in all cases: stereoisomer not certain
UniProt Q8VFV2 = biological target: UniProt Q8VFV2
How it was run: (§1)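 Assay methods differ from source to source, frequently being transient luciferase assays in mammalian cell lines. For each receptor–molecule pair, the label responsive (active) applies when the original authors judged the measured signal statistically different from baseline, and non-responsive (inactive) applies otherwise.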

UniProt Q8VFV3 = biological target: UniProt Q8VFV3
Sequence of UniProt Q8VFV3 (Q8VFV3 as listed by the source): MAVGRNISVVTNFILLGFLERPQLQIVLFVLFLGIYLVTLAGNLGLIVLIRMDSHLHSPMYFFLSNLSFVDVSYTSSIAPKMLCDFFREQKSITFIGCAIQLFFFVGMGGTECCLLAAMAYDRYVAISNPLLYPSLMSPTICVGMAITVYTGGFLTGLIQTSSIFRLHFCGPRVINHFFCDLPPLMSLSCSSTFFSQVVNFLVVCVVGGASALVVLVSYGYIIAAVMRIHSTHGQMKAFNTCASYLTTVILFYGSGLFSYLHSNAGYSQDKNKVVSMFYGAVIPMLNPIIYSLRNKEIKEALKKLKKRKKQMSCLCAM
How it was run: as §1

UniProt Q8VFV8 = biological target: UniProt Q8VFV8
Sequence of UniProt Q8VFV8 (Q8VFV8 as listed by the source): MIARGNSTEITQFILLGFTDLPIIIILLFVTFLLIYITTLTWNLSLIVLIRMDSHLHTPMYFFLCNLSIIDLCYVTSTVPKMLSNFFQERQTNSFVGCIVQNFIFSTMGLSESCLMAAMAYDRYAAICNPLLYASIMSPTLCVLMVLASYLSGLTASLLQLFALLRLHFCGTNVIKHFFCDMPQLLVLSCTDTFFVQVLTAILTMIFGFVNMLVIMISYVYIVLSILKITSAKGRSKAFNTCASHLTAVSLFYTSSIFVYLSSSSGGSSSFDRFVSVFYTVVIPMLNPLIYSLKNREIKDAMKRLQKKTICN
How it was run: as §1

UniProt Q8VFW7 = biological target: UniProt Q8VFW7
Sequence of UniProt Q8VFW7 (Q8VFW7 as listed by the source): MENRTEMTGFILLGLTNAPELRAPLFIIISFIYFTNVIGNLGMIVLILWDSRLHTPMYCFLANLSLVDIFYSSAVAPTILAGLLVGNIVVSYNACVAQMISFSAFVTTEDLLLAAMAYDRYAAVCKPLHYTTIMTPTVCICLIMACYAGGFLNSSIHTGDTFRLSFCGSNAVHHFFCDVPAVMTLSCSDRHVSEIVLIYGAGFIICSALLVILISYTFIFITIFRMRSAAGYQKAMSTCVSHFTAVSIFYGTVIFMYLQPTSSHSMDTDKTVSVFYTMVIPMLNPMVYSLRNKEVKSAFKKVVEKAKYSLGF
How it was run: as §1

UniProt Q8VFZ6 = biological target: T1, UniProt Q8VFZ6
T1 sequence (whole entry): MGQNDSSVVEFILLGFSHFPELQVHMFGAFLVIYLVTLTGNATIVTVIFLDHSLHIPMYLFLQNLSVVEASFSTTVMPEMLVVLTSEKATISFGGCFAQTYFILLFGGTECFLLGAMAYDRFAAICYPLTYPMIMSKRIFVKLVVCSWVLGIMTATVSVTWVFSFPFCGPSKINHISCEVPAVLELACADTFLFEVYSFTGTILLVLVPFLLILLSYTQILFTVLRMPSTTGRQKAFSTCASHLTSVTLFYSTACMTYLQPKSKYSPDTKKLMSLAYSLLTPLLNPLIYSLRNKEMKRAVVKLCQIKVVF
How it was run: as §1

UniProt Q8VG01 = biological target: T2, UniProt Q8VG01
T2 sequence (whole entry): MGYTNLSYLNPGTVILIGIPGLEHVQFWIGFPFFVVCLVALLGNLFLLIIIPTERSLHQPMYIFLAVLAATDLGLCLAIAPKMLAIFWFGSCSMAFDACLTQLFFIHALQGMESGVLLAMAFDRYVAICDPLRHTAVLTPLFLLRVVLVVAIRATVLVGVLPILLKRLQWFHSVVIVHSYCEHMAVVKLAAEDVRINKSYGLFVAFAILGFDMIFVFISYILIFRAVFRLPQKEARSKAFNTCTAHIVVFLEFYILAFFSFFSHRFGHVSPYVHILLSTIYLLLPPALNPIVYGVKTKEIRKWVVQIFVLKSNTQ
How it was run: as §1

UniProt Q8VG22 = biological target: T3, UniProt Q8VG22
T3 sequence (whole entry): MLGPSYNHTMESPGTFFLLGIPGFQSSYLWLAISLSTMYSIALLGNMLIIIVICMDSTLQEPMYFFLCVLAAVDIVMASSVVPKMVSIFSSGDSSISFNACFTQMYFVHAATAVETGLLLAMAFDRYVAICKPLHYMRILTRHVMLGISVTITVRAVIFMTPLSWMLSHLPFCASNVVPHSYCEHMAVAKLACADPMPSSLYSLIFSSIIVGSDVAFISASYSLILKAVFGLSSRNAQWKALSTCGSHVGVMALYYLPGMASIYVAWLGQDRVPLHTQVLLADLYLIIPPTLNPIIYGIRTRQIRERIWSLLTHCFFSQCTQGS
How it was run: as §1

UniProt Q8VG26 = biological target: UniProt Q8VG26
Sequence of UniProt Q8VG26 (Q8VG26 as listed by the source): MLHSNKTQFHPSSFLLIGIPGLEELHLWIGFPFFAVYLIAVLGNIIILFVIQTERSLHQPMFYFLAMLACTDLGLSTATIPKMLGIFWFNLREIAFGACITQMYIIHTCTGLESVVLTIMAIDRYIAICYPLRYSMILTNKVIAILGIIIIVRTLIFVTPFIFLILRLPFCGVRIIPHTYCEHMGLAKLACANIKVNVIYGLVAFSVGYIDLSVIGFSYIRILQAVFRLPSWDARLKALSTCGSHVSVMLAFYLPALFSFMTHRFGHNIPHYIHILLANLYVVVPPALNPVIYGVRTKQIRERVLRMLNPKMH
How it was run: as §1

UniProt Q8VFP5 = biological target: T4, UniProt Q8VFP5
T4 sequence (whole entry): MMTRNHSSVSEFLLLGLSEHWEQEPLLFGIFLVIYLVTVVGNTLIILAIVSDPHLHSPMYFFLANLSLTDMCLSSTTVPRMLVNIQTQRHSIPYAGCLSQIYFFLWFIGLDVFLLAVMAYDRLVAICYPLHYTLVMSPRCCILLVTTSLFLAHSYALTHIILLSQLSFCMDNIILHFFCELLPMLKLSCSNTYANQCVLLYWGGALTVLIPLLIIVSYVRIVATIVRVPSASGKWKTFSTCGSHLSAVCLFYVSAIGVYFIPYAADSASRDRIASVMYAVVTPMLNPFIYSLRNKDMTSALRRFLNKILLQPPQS
How it was run: as §1

UniProt Q8VFQ6 = biological target: UniProt Q8VFQ6
Sequence of UniProt Q8VFQ6 (Q8VFQ6 as listed by the source): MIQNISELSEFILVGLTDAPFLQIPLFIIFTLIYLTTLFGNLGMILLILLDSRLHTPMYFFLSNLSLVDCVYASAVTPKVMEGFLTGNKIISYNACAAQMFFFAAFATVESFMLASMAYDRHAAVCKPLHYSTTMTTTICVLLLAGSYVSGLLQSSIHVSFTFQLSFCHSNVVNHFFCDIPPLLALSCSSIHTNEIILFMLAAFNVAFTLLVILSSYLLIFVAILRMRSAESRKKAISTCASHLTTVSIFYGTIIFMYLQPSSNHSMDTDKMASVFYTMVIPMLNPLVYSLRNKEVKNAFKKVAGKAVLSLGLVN
How it was run: as §1

Sequence of UniProt Q8VFV2 (Q8VFV2 as listed by the source): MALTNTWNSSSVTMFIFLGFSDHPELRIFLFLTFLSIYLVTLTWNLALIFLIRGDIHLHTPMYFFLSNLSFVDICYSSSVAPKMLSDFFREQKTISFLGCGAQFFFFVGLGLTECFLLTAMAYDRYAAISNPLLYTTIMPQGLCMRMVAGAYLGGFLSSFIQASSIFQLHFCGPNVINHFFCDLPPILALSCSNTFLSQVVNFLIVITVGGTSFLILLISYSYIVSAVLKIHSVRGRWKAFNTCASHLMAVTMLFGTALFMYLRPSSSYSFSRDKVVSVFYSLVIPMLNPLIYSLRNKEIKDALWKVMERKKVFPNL

For CC1CCCCCCCCCCCCC(=O)C1 (stereo unspecified), which “odorant receptor agonist call” value (UniProt Q8VFV2) is on record?
Its value is “inactive”.

And the “odorant receptor agonist call” value (UniProt Q8VFV3)?
The value was “inactive”.

And the “odorant receptor agonist call” value (UniProt Q8VFV8)?
Its value is “inactive”.

And the “odorant receptor agonist call” value (UniProt Q8VFW7)?
Its value is “inactive”.

Which “odorant receptor agonist call” value (UniProt Q8VFZ6) does the source give for CCCCCCC(=O)[O-].[H+] here?
The value was “inactive”.

And the “odorant receptor agonist call” value (UniProt Q8VG01)?
Its value is “active”.

And the “odorant receptor agonist call” value (UniProt Q8VG22)?
Its value is “inactive”.

And the “odorant receptor agonist call” value (UniProt Q8VG26)?
Its value is “inactive”.

CCCCCCC=CC=O was tested. Which “odorant receptor agonist call” value (UniProt Q8VFP5) did it give?
The value was “inactive”.

What about the “odorant receptor agonist call” value (UniProt Q8VG01) of the same compound?
Its value is “inactive”.

CC(C)=CCCC(C)=CCOC(=O)C(C)C was tested. Which “odorant receptor agonist call” value (UniProt Q8VFP5) did it give?
Its value is “inactive”.

What about the “odorant receptor agonist call” value (UniProt Q8VG01) of the same compound?
The value was “inactive”.

For CCCCC=O, which “odorant receptor agonist call” value (UniProt Q8VFP5) is on record?
The value was “inactive”.

What about the “odorant receptor agonist call” value (UniProt Q8VG01) of the same compound?
Its value is “inactive”.

What about the “odorant receptor agonist call” value (UniProt Q8VG26) of the same compound?
The value was “inactive”.

CCCCCO was tested. Which “odorant receptor agonist call” value (UniProt Q8VFZ6) did it give?
Its value is “inactive”.

What about the “odorant receptor agonist call” value (UniProt Q8VG01) of the same compound?
The value was “inactive”.

And the “odorant receptor agonist call” value (UniProt Q8VG22)?
Its value is “active”.

For CCC=CCCC=CC=O, which “odorant receptor agonist call” value (UniProt Q8VFP5) is on record?
The value was “inactive”.

And the “odorant receptor agonist call” value (UniProt Q8VG01)?
The value was “inactive”.

How did the “odorant receptor agonist call” value (UniProt Q8VG26) turn out when CCCCOC(=O)CCC was run?
The value was “inactive”.

What does the source list for CCCCCC(C=O)=Cc1ccccc1?
odorant receptor agonist call (UniProt Q8VFP5): inactive; odorant receptor agonist call (UniProt Q8VG01): inactive

What does the source list for O=c1ccc2ccccc2o1?
odorant receptor agonist call (UniProt Q8VFQ6): inactive; odorant receptor agonist call (UniProt Q8VFZ6): inactive; odorant receptor agonist call (UniProt Q8VG01): inactive; odorant receptor agonist call (UniProt Q8VG22): active

What does the source list for C1CCOC1?
odorant receptor agonist call (UniProt Q8VFP5): inactive; odorant receptor agonist call (UniProt Q8VG01): inactive

Which “odorant receptor agonist call” value (UniProt Q8VFP5) does the source give for COc1nccnc1C here?
Its value is “inactive”.

What about the “odorant receptor agonist call” value (UniProt Q8VG01) of the same compound?
Its value is “inactive”.
